One may read the Kd as the free concentration of one partner at which half of the binding sites on the other are occupied at equilibrium, for simple one-to-one binding. For orientation: solubility means the concentration that dissolves in the medium under given conditions.

Data on twelve molecules can be found in ChEMBL document CHEMBL5370689, “Development of Allosteric NIK Ligands from Fragment-Based NMR Screening” (ACS Med Chem Lett, 2023).

Series [1] addresses T1, Mitogen-activated protein kinase kinase kinase 14 (Homo sapiens, UniProt Q99558). The series can be described thus: Binding affinity to biotinylated N-terminal 6His-tagged/TEV cleavage site-fused human NIK by SPR analysis. The method, boiled down:
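Biotinylated NIK was probed by SPR with no nucleotide added, in dose–response format. Responses were plotted as a binding curve to give Kd, reported as mean ± SEM of two determinations.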
Target sequence in this assay (Q99558 whole entry, the tested form may be a part): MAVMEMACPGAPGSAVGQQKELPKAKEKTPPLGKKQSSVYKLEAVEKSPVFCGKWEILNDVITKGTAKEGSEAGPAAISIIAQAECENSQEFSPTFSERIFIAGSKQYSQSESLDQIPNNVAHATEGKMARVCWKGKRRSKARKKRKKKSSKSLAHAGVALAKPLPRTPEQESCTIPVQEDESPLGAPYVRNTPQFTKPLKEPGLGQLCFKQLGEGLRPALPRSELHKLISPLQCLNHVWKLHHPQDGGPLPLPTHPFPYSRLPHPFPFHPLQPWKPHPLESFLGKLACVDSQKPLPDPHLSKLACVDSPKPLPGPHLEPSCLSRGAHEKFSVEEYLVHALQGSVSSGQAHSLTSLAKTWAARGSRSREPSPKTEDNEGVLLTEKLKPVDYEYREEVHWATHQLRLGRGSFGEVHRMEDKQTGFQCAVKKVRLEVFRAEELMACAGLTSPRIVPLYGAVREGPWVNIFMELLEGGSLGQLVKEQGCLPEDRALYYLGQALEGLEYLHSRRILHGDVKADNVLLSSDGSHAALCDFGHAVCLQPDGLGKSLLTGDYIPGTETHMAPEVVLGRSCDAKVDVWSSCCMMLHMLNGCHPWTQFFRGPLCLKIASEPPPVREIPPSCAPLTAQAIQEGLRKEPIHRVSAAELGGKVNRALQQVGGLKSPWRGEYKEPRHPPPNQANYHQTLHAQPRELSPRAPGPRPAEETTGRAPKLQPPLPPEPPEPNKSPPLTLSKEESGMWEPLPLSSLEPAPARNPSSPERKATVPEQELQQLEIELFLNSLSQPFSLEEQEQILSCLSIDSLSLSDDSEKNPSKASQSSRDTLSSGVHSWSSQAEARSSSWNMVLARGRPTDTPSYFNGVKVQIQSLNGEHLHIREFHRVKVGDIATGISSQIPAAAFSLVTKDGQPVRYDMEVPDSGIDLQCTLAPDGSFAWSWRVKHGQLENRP

Series [2] deals with T1, Mitogen-activated protein kinase kinase kinase 14. As to the kind of experiment: Binding affinity to biotinylated N-terminal 6His-tagged/TEV cleavage site-fused human NIK in presence of AMP-PNP by SPR analysis. An outline of the steps: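 Dose–response SPR used biotinylated NIK in the presence of saturating AMP-PNP. Kd came from the fitted binding curve, reported as mean ± SEM of two determinations.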
Background: SPR reads the build-up and loss of mass on a sensor chip optically.
Target sequence in this assay (Q99558 whole entry, the tested form may be a part): as above

Series [3] can be described thus: Aqueous solubility of the compound in K2HPO4 in D2O with 5% DMSO-d6 at pH 7.4 by qNMR spectra analysis. The series is classed as physicochemical. The note with it: K2HPO4 buffer in D2O with 5% DMSO-d6, pH 7.4.
Series [4] in a line: Aggregation property of the compound in sodium phosphate buffer at pH 7.4 by 1H-NMR spectra analysis. The series is classed as physicochemical.
Series [5] concerns the target T1, Mitogen-activated protein kinase kinase kinase 14. The series can be described thus: Binding affinity to N-terminal 6His-tagged/TEV cleavage site-fused human NIK assessed as attenuation of spectral signal at 100 uM in presence of AMP-PNP by 1H-CPMG-NMR analysis relative to control.
Target sequence in this assay (Q99558 whole entry, looked up, the tested form may be a part): as the sequence (Q99558 whole entry, the tested form may be a part) above
For series [6] the target is unchanged. The series can be described thus: Binding affinity to biotinylated N-terminal 6His-tagged/TEV cleavage site-fused human NIK at <500 uM by SPR analysis. An outline of the steps: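 Biotinylated NIK used as the SPR surface. Each fragment was run at five concentrations, and the responses were fitted to a binding curve to estimate affinity. A 500 µM affinity cut-off was applied.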
Target sequence in this assay (Q99558 whole entry, looked up, the tested form may be a part): as the sequence (Q99558 whole entry, the tested form may be a part) above

A short description of series [7]: Redox activity of the compound in HEPES/NaCl at pH 7.5 measured after 60 mins in presence of DTT by resazurin reagent based assay. The series is classed as physicochemical. As to conditions: pH 7.5, 1 h. The method, boiled down: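 A plate-based redox assay screened for redox activity as a source of false positives. NSC 663284, a known redox-active molecule, served as the positive control.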
(In general: Alamar Blue is a resazurin reagent that responds to reducing activity.)

The target of series [8] is T1, Mitogen-activated protein kinase kinase kinase 14. The series can be described thus: Binding affinity to N-terminal 6His-tagged/TEV cleavage site-fused human NIK assessed as attenuation of spectral signal at 100 uM by 1H-CPMG-NMR analysis relative to control.
Target sequence in this assay (Q99558 whole entry, looked up, the tested form may be a part): as the sequence (Q99558 whole entry, the tested form may be a part) above

Structures are written as SMILES. Calls of active or inactive are those of the source. Where only a bound is given, the exact number is not on record here.

Turning to `Cc1ccc2c(c1)OCCC2O` (stereo not given), the Kd in series [1] and in series [2] was over 1000 µM throughout.
For the molecule `OC1(c2ccccc2)CCOc2cc(Cl)ccc21` (stereo not given), the equilibrium dissociation constant (Kd) in series [1] was 572 µM; in series [2], 369 µM.
As for `CCC1(O)CCOc2cc(Cl)ccc21` (stereo not given), the equilibrium dissociation constant (Kd) in series [1] was determined as 206 µM; in series [2] it was 583 µM.
Turning to `OC1CCOc2cc(Cl)ccc21` (stereo not given), the solubility in series [3] is at least 5 mM. In addition, the Activity result in series [4] was “Not Active”; in series [5], over 50%; in series [7] it was “Not Active”; in series [8], over 50%. The results for the Kd in series [1] and in series [2] were 130 µM and 214 µM, respectively. Also, the outcome in series [6] was Active.
Take `COC1CCOc2cc(Cl)ccc21` (stereo not given): the Kd in series [1] and in series [2] was over 1000 µM throughout.
`Cc1cccc2c1OCCC2O` (stereo not given): the Kd in series [1] and in series [2] was over 1000 µM in each case.
Take `Cc1cc(Cl)cc2c1C(O)(c1ccccc1)CCO2` (stereo not given): the dissociation constant (Kd) in series [1] turned out to be 367 µM; in series [2], 717 µM.
On to `Cc1ccc2c(c1)C(O)CCO2` (stereo not given), for which the Kd in series [1] and in series [2] was over 1000 µM in each case.
Regarding `CC1(O)CCOc2cc(Cl)ccc21` (stereo not given), the equilibrium dissociation constant (Kd) in series [1] and in series [2] was over 1000 µM throughout.
On to `OC1(C2CC2)CCOc2cc(Cl)ccc21` (stereo not given), for which the dissociation constant (Kd) was determined as 40.4 µM in series [1] and 290 µM in series [2].
With `COc1cc(Cl)cc(C)c1C(C)(O)C1CC1` (stereo not given), the results for the equilibrium dissociation constant (Kd) in series [1] and in series [2] were 150 µM and 143 µM, respectively.
Regarding `Cc1cccc2c1C(O)CCO2` (stereo not given), the Kd in series [1] was 134 µM; in series [2], 131 µM.
